# CendR NRP1 mod – NRP-1/CendR interaction modulation; O14786; FAM-RPARPAR peptide binding to NRP-1, fluorescence polarization; inhibition, % at 25 µM; actives 0.85% (n = 360,000);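 active = inhibition or corrected inhibition above about 18%, plus a signal ratio from 0.5 to 1.5, limit read from the data, passing the limit was not always enough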
# MEX-5 binding – C. elegans MEX-5 TCR-2 RNA binding activity; Q9XUB2; MEX-5/FITC-TCR2 RNA binding, fluorescence polarization; stronger effect = lower value; activity score (negative = inhibition of binding), % at 10 µM; actives 0.38% (n = 300,000);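 active = inhibition past about -25% in most replicates, and total fluorescence under double the plate's negative control median, limit read from the data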;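 note: 0% = DMSO and -100% = 5 µM competing unlabeled TCR2 RNA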
# Target sequence (Q9XUB2 whole entry, looked up): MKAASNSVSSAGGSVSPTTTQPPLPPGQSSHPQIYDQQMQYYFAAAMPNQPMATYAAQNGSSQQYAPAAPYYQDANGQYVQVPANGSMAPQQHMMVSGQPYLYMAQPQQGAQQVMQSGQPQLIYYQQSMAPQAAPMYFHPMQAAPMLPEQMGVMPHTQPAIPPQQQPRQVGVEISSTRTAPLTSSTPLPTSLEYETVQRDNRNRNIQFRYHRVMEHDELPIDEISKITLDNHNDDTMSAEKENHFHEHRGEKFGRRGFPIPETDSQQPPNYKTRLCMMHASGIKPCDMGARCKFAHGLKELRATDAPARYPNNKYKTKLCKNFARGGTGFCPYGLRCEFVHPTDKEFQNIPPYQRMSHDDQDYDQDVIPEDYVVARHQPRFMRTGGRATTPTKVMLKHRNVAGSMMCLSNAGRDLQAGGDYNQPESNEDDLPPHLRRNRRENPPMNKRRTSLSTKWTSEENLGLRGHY
# HCV core dimer – HCV core protein dimerization inhibition; actives 0.33% (n = 300,000); TR-FRET GST/Flag-core106 dimerization, 1536-well; AID 1899; inhibition, % at 5 µM;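 active = inhibition above the mean of all tested compounds plus 3 SD, set per screening campaign, cut at about 45% in these data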
#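 Material: Tagged HCV core106 pair (GST and Flag) | Amount: GST-core106 13.5 nM, Flag-core106 17 nM | Medium: KF-containing HEPES buffer, pH 7.45, DTT, CHAPS, BSA | Reagent: Eu donor and XL665 acceptor anti-tag antibodies | Schedule: 4 h at 22.5 °C | Technique: Time-resolved FRET, ex 340 nm, em 617 and 671 nm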
# DNA FID counter – displaces DNA intercalator in HCV helicase counter-screen | actives 0.17% (n = 290,000) | AID 1845 | inhibition, % at 7.9 µM | DNA fluorescent intercalator displacement, fluorescence; in the data active = inhibition above about 37%;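 note: 0% = vehicle and 100% = reference compound; higher means more ethidium bromide displaced from hairpin DNA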
# * = called active by the depositor; u = inconclusive; x = no result shown. A selection: hits, their analogues and other compounds. The true share with any hit is near 1.5%.
SMILES,CendR NRP1 mod,MEX-5 binding,HCV core dimer,DNA FID counter
Cc1cccn2c(=O)c(C(=O)NC3CCCCC3)c(O)nc12,-2,-1,3,-29
COc1ccc(NC(=O)N(C)C[C@H]2Oc3ccc(NS(=O)(=O)c4ccccc4)cc3C(=O)N([C@H](C)CO)C[C@@H]2C)cc1,-2,x,x,x
CC1(C)OCC(CNC(=O)c2[nH]c(C(F)(F)F)nc2-c2ccccc2)O1 (stereo unspecified),2,x,x,x
CN(CCc1ccccc1)C(=O)c1ccc(NC(=O)Cc2cccc(NC(=O)C3CCN(C(=O)c4ccccc4)CC3)c2)cc1,10,x,x,x
C[C@@H]1CN([C@@H](C)CO)C(=O)CCCn2nncc2CO[C@H]1CN(C)C(=O)c1ccncc1,2,x,x,x
COc1cc2cc(Oc3ccc4ccc(=O)oc4c3)c(=O)oc2cc1O[C@@H]1O[C@H](CO)[C@@H](O)[C@H](O)[C@H]1O,-49,x,x,x
O=C(NCc1ccccc1)c1ccccc1C(=O)c1ncc[nH]1,27*,-3,-2,-4
COC(=O)CN1C(=O)C(O)(CC(=O)c2ccc(C)o2)c2ccccc21 (stereo unspecified),32*,1,3,-1
O=C(O)c1ccc2c(c1)C(=O)N(c1ccccc1-c1ccccc1)C2=O,4,-2,1,-25
CC(=O)c1cccc(NC(=O)Nc2cc3sccc3n2C)c1,x,-2,51*,-5
N=c1c(S(=O)(=O)c2ccccc2)cc2c(=O)n3ccccc3nc2n1C1CCCC1,-21,-8,14,-1
O=C(Cn1c(=O)c2c(ncn2C2CCCC2)n(Cc2ccccc2)c1=O)N1CCc2ccccc21,29*,2,38,-4
COc1ccc(C2=NN3C(C2)c2ccccc2OC32C(=O)N(C)c3ccccc32)cc1 (stereo unspecified),-38,0,65*,-7
COc1ncnc2c1ncn2CCCN(C)CCc1ccccn1,-9,x,x,x
c1ccc(-c2nnc(-c3ccco3)o2)cc1,4,0,4,-2
N=c1c(C(=O)NCCN2CCOCC2)cc2c(=O)n3ccccc3nc2n1Cc1ccc(F)cc1,6,-8,6,23
CN(C)CCCN(C(=O)c1ccc(S(=O)(=O)N2CCCCCC2)cc1)c1nc2cc3c(cc2s1)OCO3,-7,x,x,x
C/C=C/C=C/C(=O)Nc1cccc(C2=NOC3(C2)C[C@H](C(N)=O)N(C(=O)CC(c2ccccc2)c2ccccc2)C3)c1 (stereo partly specified),x,3,48*,x
Nc1c(C2CCCCC2)c(=O)on1C(=O)c1ccccc1,8,x,x,x
Nc1ccc2c(c1)[nH]c(=O)c1cc(N)ccc12,-12,x,x,x
COc1cc2c(=O)n(Cc3ccco3)c(=O)n(CC(=O)c3ccc(Br)cc3)c2cc1OC,-7,-1,26,-2
N/C(=N\S(=O)(=O)c1cccs1)c1ccccc1Cl,5,0,-12,-3
CC1=NN(c2ccccc2)C(=O)/C1=C/c1c(O)n(-c2ccc(F)c(Cl)c2)[nH]c1=O,x,0,26,41*
COc1ccc(C(O)c2nc(-c3ccc4ccccc4c3)cs2)cc1 (stereo unspecified),33*,x,x,x
COc1cccc(CNC(=O)COc2cccc(-n3cnnn3)c2)c1,6,0,-4,x
SMILES,CendR NRP1 mod,MEX-5 binding,HCV core dimer,DNA FID counter
CC(C)Cc1nn2c(N)c(/C=C3\C=Nc4ccccc43)c(=O)nc2s1,1,-46*,0,-6
CC(=O)Nc1cccc(Oc2nc(-c3ccccn3)nc3ccccc23)c1,6,-35*,4,1
Cc1ccc(-n2ccnc2SCC(=O)O)c(C)c1,31*,1,-4,2
O=S1(=O)c2ccccc2N=NN1Cc1ccc(Cl)cc1,3,-1,47*,-7
COc1cccc2cc(C(C)N(CCCN3CCOCC3)C(=S)Nc3cccc(C)c3)oc12 (stereo unspecified),39*,1,-1,15
CSc1nc(NCCN(C)C)c2sc3nc(-c4ccco4)c4c(c3c2n1)CCC4,-6,x,x,x
COC(=O)c1cc(NC(=O)c2cccc(Cl)c2)c(=O)oc1/C=C/Nc1cc(C)cc(C)c1,x,-28*,8,-8
CCCNC(=O)C1(C)CCN(C(=O)c2cccc(C#N)c2)C1 (stereo unspecified),-7,x,x,x
c1cncc(-c2ccc3ncnc(NCc4ccc5c(c4)OCO5)c3c2)c1,16,x,x,x
C[C@H](CO)N1C[C@H](C)[C@H](CN(C)C(=O)Nc2cccc(C(F)(F)F)c2)OCc2cnnn2CCCC1=O,-18,x,x,x
C#CCOCCOCCOCCNc1nc(N2CCN(C(=O)[C@H](CCCCN)n3cc([C@@H](N)CO)nn3)CC2)nc(N2CCN(C(=O)[C@H](Cc3cc4ccccc4[nH]3)n3cc([C@@H](N)Cc4ccc(O)cc4)nn3)CC2)n1,x,0,-24,55*
c1ccc(CNc2c3ccccc3nc3ccccc23)cc1,4,-2,1,27
COc1ccc(C2=NN3C(C2)c2ccccc2OC3c2cccs2)cc1 (stereo unspecified),-25,4,2,18
COc1cc(OC)cc(C(=O)Nc2ccccc2S(=O)(=O)N2CCCC2OC(C)=O)c1 (stereo unspecified),18*,2,3,-30
COc1ccc(C=O)c(-c2c(CCO)sc3ccccc23)c1,-8,x,x,x
Cc1nc(-c2ccc(O)c(O)c2)cs1,-10,-51*,-6,-4
O=c1[nH]c(=O)c2[nH]c(=S)[nH]c2[nH]1,-12,x,x,x
CCN(CC(=O)NC(C)(C)C)C(=O)c1cccc(S(=O)(=O)N2CC3(C)CC2CC(C)(C)C3)c1 (stereo unspecified),4,x,x,x
NC(=O)NN=C1C2CCCC1C(c1ccccc1)NC2c1ccccc1 (stereo unspecified),45*,-2,4,-18
OCC[C@@H]1C[C@@H](O)[C@H](O)[C@]2(CCCc3ccccc3O2)O1,6,0,11,-5
C/C(=N\Nc1ccc(F)cc1F)c1ccc(F)cc1,x,-1,54*,2
COc1ccc(/C=C2\CCCC(C(=O)C(F)(F)F)=C2O)cc1OC,x,-34*,-1,-6
CCCc1nnc(NC(=O)CCCN2C(=O)c3ccccc3C2=O)s1,29*,-1,0,-3
Cc1cc(C)c(S(=O)(=O)Nc2cc(SCC(=O)O)c(O)c3ccccc23)cc1C,x,-56*,-9,-3
CC(C)CCN1CCC(n2nccc2NC(=O)c2ccc3c(c2)OCO3)CC1,35*,0,-3,3
SMILES,CendR NRP1 mod,MEX-5 binding,HCV core dimer,DNA FID counter
CO/N=C/CC(=O)c1cnc(-c2ccc(Cl)cc2)s1,26*,-1,9,0
N#CC1=C(N)C(C#N)(C#N)[C@H](c2ccoc2)[C@H]2CN(Cc3ccccc3)CC=C12,85,-46*,22,-5
C#CCOCCOCCOCCNc1nc(N2CCN(C(=O)[C@H]([C@@H](C)CC)n3cc([C@@H](N)Cc4ccc(O)cc4)nn3)CC2)nc(N2CCN(C(=O)[C@H](CCCCN)n3cc([C@@H](N)CC(C)C)nn3)CC2)n1,x,0,0,45*
OC(CCc1ccncc1)COc1ccccc1 (stereo unspecified),20*,0,-6,x
CN1CCc2c(sc(NC(=O)Cc3ccccc3)c2C(N)=O)C1,-2,-2,17,3
O=C1c2ccccc2C(=O)c2[nH]cnc21,18*,u,x,1

# Assay outcomes as filed in PubChem BioAssay.
